Results pooled from the literature.
Compare with care: the assays were run in different laboratories.
DRD3: D(3) dopamine receptor (DRD3, Homo sapiens, UniProt P35462)
PDE10A: cAMP and cAMP-inhibited cGMP 3',5'-cyclic phosphodiesterase 10A (PDE10A, Homo sapiens, UniProt Q9Y233)

Compound	target	test	conditions	measurement	value
Cc1[nH]c(C)c(S(=O)(=O)Nc2ccc(C(F)(F)F)c(Cl)c2Cl)c1C(=O)N1CCC(F)(F)C1	DRD3	β-arrestin recruitment, agonist	90 min	Emax	105%
CCOC(=O)[C@@]12C[C@@H]1[C@@H](n1cnc3c(NCCCCc4ccccc4)nc(C#Cc4ccc(Cl)s4)nc31)[C@H](O)[C@@H]2O	Sodium-dependent dopamine transporter (SLC6A3, Homo sapiens, UniProt Q01959)	ligand displacement, radioligand	10 µM	inhibition	9%
COc1cc2ncnc(Cc3ccnc(-c4ccccc4)c3)c2cc1OC	PDE10A	enzyme activity, inhibitor, FP	0.1 µM	inhibition	58%
Cc1[nH]c(C)c(S(=O)(=O)Nc2ccc(Cl)c(C(F)(F)F)c2)c1C(=O)N1CCC(F)(F)C1	DRD3	β-arrestin recruitment, agonist	90 min	Emax	109%
COc1ccc(Cc2ccnc3ccccc23)cc1OC	PDE10A	enzyme activity, inhibitor, FP	0.1 µM	inhibition	11%
Cc1[nH]c(C)c(S(=O)(=O)Nc2cc(Cl)cc(Cl)c2Cl)c1C(=O)N1CCC(F)(F)C1	DRD3	β-arrestin recruitment, agonist	90 min	Emax	103%
CCCCC(=O)Nc1ccc(-c2ccc3ncn(CCC)c(=O)c3c2)cn1	Leukocyte tyrosine kinase receptor (LTK, Homo sapiens, UniProt P29376)	binding, competition with immobilised ligand	0.5 µM	remaining binding	100%
COc1cc2ccnc(C(=O)c3cccc4ccccc34)c2cc1OC	PDE10A	enzyme activity, inhibitor, FP	0.1 µM	inhibition	0%
COc1ccc2oc(-c3ccc4nc(N)oc4c3)c/c(=N\c3ccccc3NC(=O)CCN)c2c1	Discoidin domain-containing receptor 2 (DDR2, Homo sapiens, UniProt Q16832)	binding	1 µM	remaining binding	85%
Cc1[nH]c(C)c(S(=O)(=O)Nc2ccc(C(F)(F)F)c(Cl)c2)c1C(=O)N1C[C@@H](F)[C@H](F)C1 (relative stereo)	DRD3	β-arrestin recruitment, agonist	90 min	Emax	101%
COc1ccc(Cc2nccc3cc(OC)c(OC)cc23)cc1	PDE10A	enzyme activity, inhibitor, FP	0.1 µM	inhibition	38%
C1=C/COCc2cc(ccc2OCCN2CCCC2)Nc2nccc(n2)-c2cccc(c2)COC/1	AP2-associated protein kinase 1 (AAK1, Homo sapiens, UniProt Q2M2I8)	binding	0.1 µM	remaining binding	52%
